Drawing on ChEMBL document CHEMBL4371014, “Novel Allosteric Ligands of γ-Aminobutyric Acid Transporter 1 (GAT1) by MS Based Screening of Pseudostatic Hydrazone Libraries” (J Med Chem, 2018), this text covers Activity for 75 compounds.

The target of this assay is Sodium- and chloride-dependent GABA transporter 1 (Mus musculus) (UniProt P31648). In words: Inhibition of NO711 binding to mouse GAT1 expressed in HEK293 cell membranes assessed as residual binding at 1 uM preincubated for 4 hrs followed by NO711 addition and measured after 40 mins by LC-ESI-MS/MS analysis relative to control. Summed up:
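Single hydrazones formed in situ in the presence of mouse GAT1 from one aldehyde (1.0 µM) and hydrazine (200 µM). Formation ran 4 h, then NO711 MS marker was added for 40 min. Specifically bound NO711 was freed from the target and quantified by LC-ESI-MS/MS. Results are % remaining specific binding, means±SD of four replicates.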

`COc1cc(/C=N/NCC[C@@H]2CNC[C@H](C(=O)O)C2)cc(OC)c1O` (racemic): the Activity is 62%.

Take `COc1cc(F)ccc1-c1ccccc1/C=N/NC[C@@H]1CNC[C@H](C(=O)O)C1` (racemic): the Activity was found to be 80%. For the compound `COc1ccc(F)cc1-c1ccccc1/C=N/NC[C@@H]1CNC[C@H](C(=O)O)C1` (racemic), the Activity is 72%. Then `COc1cccc(F)c1-c1ccccc1/C=N/NC[C@@H]1CNC[C@H](C(=O)O)C1` (racemic), with 70%. The same measure for `COc1ccccc1/C=N/NC[C@@H]1CNC[C@H](C(=O)O)C1` (racemic): 85%; for `Cc1ccc(-c2cccc(/C=N/NC[C@@H]3CNC[C@H](C(=O)O)C3)c2)cc1` (racemic): 61%; for `Cc1ccc(-c2ccsc2/C=N/NCC[C@@H]2CNC[C@H](C(=O)O)C2)cc1` (racemic): 83%. Then `Cc1ccc(-c2ccsc2/C=N/NC[C@@H]2CNC[C@H](C(=O)O)C2)c(C)c1` (racemic), with 80%; and `Cc1cccc2cc(/C=N/NCC[C@@H]3CNC[C@H](C(=O)O)C3)c(Cl)nc12` (racemic), with 62%. On to `Cc1ccccc1-c1ccsc1/C=N/NCC[C@@H]1CNC[C@H](C(=O)O)C1` (racemic), for which the Activity is 64%. With `Cc1ccsc1-c1ccccc1/C=N/NCC[C@@H]1CNC[C@H](C(=O)O)C1` (racemic), the Activity turned out to be 61%. Regarding `Cc1ccsc1-c1sc(/C=N/NCC[C@@H]2CNC[C@H](C(=O)O)C2)cc1C` (racemic), the Activity was 79%.

As to `Cn1c(/C=N/NC[C@@H]2CNC[C@H](C(=O)O)C2)ccc1-c1ccc(Cl)cc1` (racemic), the Activity was 87%. Turning to `Cn1cnnc1Sc1ccc(/C=N/NC[C@@H]2CNC[C@H](C(=O)O)C2)o1` (racemic), the Activity came out at 84%. Turning to `Nc1ncc(-c2ccccc2/C=N/NC[C@@H]2CNC[C@H](C(=O)O)C2)cn1` (racemic), the Activity stood at 93%. Then `O=C(O)[C@H]1CNC[C@@H](CCN/N=C/c2ccc(-c3cccc(Cl)c3)o2)C1` (racemic), with 69%; and `O=C(O)[C@H]1CNC[C@@H](CCN/N=C/c2ccc(-c3ccccc3)o2)C1` (racemic), with 61%.

For the compound `O=C(O)[C@H]1CNC[C@@H](CCN/N=C/c2ccc(-c3ccccc3Cl)o2)C1` (racemic), the Activity stood at 52%. Consider `O=C(O)[C@H]1CNC[C@@H](CCN/N=C/c2ccc(-c3ccccc3OC(F)(F)F)o2)C1` (racemic), for which the Activity stood at 59%. For `O=C(O)[C@H]1CNC[C@@H](CCN/N=C/c2ccc(C#Cc3ccccc3)s2)C1` (racemic), the Activity worked out at 71%. Then `O=C(O)[C@H]1CNC[C@@H](CCN/N=C/c2ccccc2-c2ccsc2)C1` (racemic), with 80%; and `O=C(O)[C@H]1CNC[C@@H](CCN/N=C/c2ccccc2-n2cccc2)C1` (racemic), with 82%; and `O=C(O)[C@H]1CNC[C@@H](CCN/N=C/c2cccn2-c2ccc(C(F)(F)F)cc2)C1` (racemic), with 74%. Then `O=C(O)[C@H]1CNC[C@@H](CCN/N=C/c2ccco2)C1` (racemic), with 60%; and `O=C(O)[C@H]1CNC[C@@H](CCN/N=C/c2cnc(-c3ccccn3)nc2)C1` (racemic), with 83%; and `O=C(O)[C@H]1CNC[C@@H](CCN/N=C/c2csc3ccccc23)C1` (racemic), with 75%. Consider `O=C(O)[C@H]1CNC[C@@H](CCN/N=C/c2sccc2-n2cccc2)C1` (racemic), for which the Activity turned out to be 72%. `O=C(O)[C@H]1CNC[C@@H](CN/N=C/c2cc(Br)co2)C1` (racemic): the Activity is 53%. The same measure for `O=C(O)[C@H]1CNC[C@@H](CN/N=C/c2ccc(-c3ccc(Br)cc3)o2)C1` (racemic): 59%; for `O=C(O)[C@H]1CNC[C@@H](CN/N=C/c2ccc(-c3ccc(Cl)cc3)o2)C1` (racemic): 56%.

As for `O=C(O)[C@H]1CNC[C@@H](CN/N=C/c2ccc(-c3ccc(Cl)cc3)s2)C1` (racemic), the Activity was found to be 75%. Then `O=C(O)[C@H]1CNC[C@@H](CN/N=C/c2ccc(-c3ccc(Cl)cc3Cl)o2)C1` (racemic), with 40%. Take `O=C(O)[C@H]1CNC[C@@H](CN/N=C/c2ccc(-c3ccc(Cl)cc3F)o2)C1` (racemic): the Activity was determined as 67%.

Take `O=C(O)[C@H]1CNC[C@@H](CN/N=C/c2ccc(-c3ccc(Cl)cc3[N+](=O)[O-])o2)C1` (racemic): the Activity is 37%. Then `O=C(O)[C@H]1CNC[C@@H](CN/N=C/c2ccc(-c3ccc(F)c(C(F)(F)F)c3)o2)C1` (racemic), with 36%; and `O=C(O)[C@H]1CNC[C@@H](CN/N=C/c2ccc(-c3cccc(C(F)(F)F)c3)o2)C1` (racemic), with 38%. Then `O=C(O)[C@H]1CNC[C@@H](CN/N=C/c2ccc(-c3cccc(Cl)c3)o2)C1` (racemic), with 46%. The same measure for `O=C(O)[C@H]1CNC[C@@H](CN/N=C/c2ccc(-c3ccccc3)[nH]2)C1` (racemic): 85%; for `O=C(O)[C@H]1CNC[C@@H](CN/N=C/c2ccc(-c3ccccc3)o2)C1` (racemic): 68%. In the case of `O=C(O)[C@H]1CNC[C@@H](CN/N=C/c2ccc(-c3ccccc3)s2)C1` (racemic), the Activity was 55%. Then `O=C(O)[C@H]1CNC[C@@H](CN/N=C/c2ccc(-c3ccccc3Br)o2)C1` (racemic), with 36%. Turning to `O=C(O)[C@H]1CNC[C@@H](CN/N=C/c2ccc(-c3ccccc3C(F)(F)F)o2)C1` (racemic), the Activity is 49%. Then `O=C(O)[C@H]1CNC[C@@H](CN/N=C/c2ccc(-c3ccccc3Cl)o2)C1` (racemic), with 48%. As to `O=C(O)[C@H]1CNC[C@@H](CN/N=C/c2ccc(-c3ccn[nH]3)o2)C1` (racemic), the Activity is 81%. The same measure for `O=C(O)[C@H]1CNC[C@@H](CN/N=C/c2ccc(Br)o2)C1` (racemic): 55%; for `O=C(O)[C@H]1CNC[C@@H](CN/N=C/c2ccc(I)o2)C1` (racemic): 69%; for `O=C(O)[C@H]1CNC[C@@H](CN/N=C/c2ccc([N+](=O)[O-])cc2)C1` (racemic): 83%. Then `O=C(O)[C@H]1CNC[C@@H](CN/N=C/c2ccc[nH]2)C1` (racemic), with 89%. Then `O=C(O)[C@H]1CNC[C@@H](CN/N=C/c2cccc(-c3ccc(Cl)cc3)c2)C1` (racemic), with 52%; and `O=C(O)[C@H]1CNC[C@@H](CN/N=C/c2cccc(-c3ccc(F)cc3)c2)C1` (racemic), with 50%.

Turning to `O=C(O)[C@H]1CNC[C@@H](CN/N=C/c2cccc(-c3ccccc3)c2)C1` (racemic), the Activity amounted to 52%. For the compound `O=C(O)[C@H]1CNC[C@@H](CN/N=C/c2ccccc2-c2cc(F)cc(F)c2)C1` (racemic), the Activity was found to be 90%. Regarding `O=C(O)[C@H]1CNC[C@@H](CN/N=C/c2ccccc2-c2cc(F)ccc2F)C1` (racemic), the Activity amounted to 73%.

Consider `O=C(O)[C@H]1CNC[C@@H](CN/N=C/c2ccccc2-c2ccc(F)cc2F)C1` (racemic), for which the Activity is 66%. In the case of `O=C(O)[C@H]1CNC[C@@H](CN/N=C/c2ccccc2-c2cccc(F)c2F)C1` (racemic), the Activity stood at 58%.

For the compound `O=C(O)[C@H]1CNC[C@@H](CN/N=C/c2ccccc2-c2cccnc2)C1` (racemic), the Activity is 93%. Then `O=C(O)[C@H]1CNC[C@@H](CN/N=C/c2ccccc2-c2cccs2)C1` (racemic), with 87%; and `O=C(O)[C@H]1CNC[C@@H](CN/N=C/c2cccs2)C1` (racemic), with 67%. Then `O=C(O)[C@H]1CNC[C@@H](CN/N=C/c2cnc(-c3ccc4ccccc4c3)nc2)C1` (racemic), with 27%; and `O=C(O)[C@H]1CNC[C@@H](CN/N=C/c2cnc(-c3cccc4ccccc34)nc2)C1` (racemic), with 61%; and `O=C(O)[C@H]1CNC[C@@H](CN/N=C/c2cnc(-c3ccccc3)nc2)C1` (racemic), with 55%. For the compound `O=C(O)[C@H]1CNC[C@@H](CN/N=C/c2cnc(-c3ccccc3F)nc2)C1` (racemic), the Activity is 68%. Then `O=C(O)[C@H]1CNC[C@@H](CN/N=C/c2cnc(-c3ccco3)nc2)C1` (racemic), with 73%; and `O=C(O)[C@H]1CNC[C@@H](CN/N=C/c2cnc(-c3cccs3)nc2)C1` (racemic), with 60%; and `O=C(O)[C@H]1CNC[C@@H](CN/N=C/c2cnc(N3CCCCC3)nc2)C1` (racemic), with 69%. The same measure for `O=C(O)[C@H]1CNC[C@@H](CN/N=C/c2cnc(NCc3ccccc3)nc2)C1` (racemic): 60%; for `O=C(O)[C@H]1CNC[C@@H](CN/N=C/c2cnc(SCc3ccccc3)nc2)C1` (racemic): 53%. The same measure for `O=C(O)[C@H]1CNC[C@@H](CN/N=C/c2cncnc2)C1` (racemic): 64%; for `O=C(O)[C@H]1CNC[C@@H](CN/N=C/c2sccc2-c2ccc(C(F)(F)F)cc2C(F)(F)F)C1` (racemic): 88%; for `O=C(O)[C@H]1CNC[C@@H](CN/N=C/c2sccc2-c2ccc(Cl)cc2)C1` (racemic): 80%.

With `O=C(O)[C@H]1CNC[C@@H](CN/N=C/c2sccc2-c2ccc(Cl)cc2Cl)C1` (racemic), the Activity was determined as 81%. Then `O=C(O)[C@H]1CNC[C@@H](CN/N=C/c2sccc2-c2ccc(F)cc2F)C1` (racemic), with 80%; and `O=C(O)[C@H]1CNC[C@@H](CN/N=C/c2sccc2-c2ccccc2)C1` (racemic), with 85%. As to `O=C(O)[C@H]1CNC[C@@H](CN/N=C/c2sccc2-c2ccccc2Cl)C1` (racemic), the Activity was 84%. Then `O=C(O)[C@H]1CNC[C@@H](CN/N=C/c2sccc2-c2ccccc2F)C1` (racemic), with 84%.
